Fewer inactive variants are shown than the library holds.
B1: tRNA (parent)
chain: GUUCCGUUGGCGUAAUGGUAACGCGUCUCCCUCCUAAGGAGAAGACUGCGGGUUCGAGUCCCGUACGGAACG

Variants of: B1
Assay: yeast fitness relative to wild type (ratio to wild type); higher = fitter; tRNA-Arg(CCU), competitive growth, 37 C, YPD
Procedure, shortened: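 Variants of the tRNA-Arg(CCU) gene, chemically synthesised with a 3% per-site mutation rate at 69 sites, were placed at the native genomic locus in Saccharomyces cerevisiae. The pooled strains were competed in YPD at 37°C for 24 hours in six parallel replicates. Gene amplicons from the start population and from each end population were read by 100-nucleotide paired-end sequencing. Darwinian fitness relative to wild type came from changes in genotype frequencies; genotypes needed ≥ 100 starting reads, and estimates < 0.5 were set to 0.5.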

Row | Variant | yeast fitness
1 | GAUCCGUUGGCGUAAUGGUAACGCGUCUCCCUCCUAAGGAGAAGACUGCGGGUUCGAGUCCCGUACGGAACG | 0.988
2 | GAUCCGUUGGCGUCAUGGUGACGCGUCUCCCUCCUGAGGAGAAGACUGCGGGUCUGAGUCCCGUACGCAACG | 0.544
3 | GAUCCGUUGGCGUCAUGGUAACGCGUCUCCCUCCUGAGGAGAAGACUGCGGGUUCGAGUCCCGUAUGGAACG | 0.639
4 | GAUCCGUUGGCGUCAUGGUAACGCGUCUCUCUCGUAAGGAGAAGACUGCGGGUUCGACUCCCGUACGGAACG | ≤ 0.5
5 | GAUCCGUUGGCGUCAUGGUAACGCGUCUCUCUCGUAAGGAGAAGACUGCGGGUUCGAGUCCCAUACGGAACG | 0.574
6 | GAUCCGUUGGCGUGAUGGUAACGCGUCUCCCUCCUAAGGAGAAGACUGCGGGUUCGAGUCCCGUACGGAACG | 0.891
7 | GAUCCGUUGGCGUUAUGGUCACGCGUCUCCCUCCAAACGAGAAGACUGCGGGUUCGAGUCCCGUACGGUACG | ≤ 0.5
8 | GAUCCGUUGGCGUUAUGGUAACGCGUCUCCCUCCUAAGGACAAGACUGCGGGUUCGAGUCCCGUACGGAACG | ≤ 0.5
9 | GAUCCGUUGGCGUACUGGUAACGCGUCUCCCUCCUAAGGAGAAGACUGCGGGUUCGACUCCCGUACGGUACG | ≤ 0.5
10 | GAUCCGUUGGCGUAGUGGUAACGCGUCUCCCUCCUAAGGAGAAGACUGCGGGUUCGAGUCCCGUACGGAACG | 0.981
11 | GAUCCGUUGGCGUAGUGGUAACGUGUCUCCCUCCUAAGGAGAAGACUGCGGGUCCGAGUCCCGUACGGAACG | 0.726
12 | GAUCCGUUGGCGUAGCGGUCUCGCGCCUCCCUCCUAAGGAGAAGACUGCGGGUUCGAGUCCCGUACGGAACG | 0.583
13 | GAUCCGUUGGCGUAUUGGUAACGCGUCUCCCUCCUAAGGAGAAGACUGGGGGUUCGAGUCCCGUACGGAACG | ≤ 0.5
14 | GAUCCGUUGGCGUAUUGGUAACGCGUCUCCCUCCUAACAAGACGACUGCGGGUUCGAGUGCCGUCCGGAACG | ≤ 0.5
15 | GAUCCGUUGGCGUAUAGGUAACGCGUCUCCCUCCUAAGGAGAAGACUGCGGGUUCGAGUUCGGUCCGGUACG | ≤ 0.5
16 | GAUCCGUUGGCGUAAUGGUCACGCGUCUCCCUCCUAGGGAGAAGACUGCGGAAUCGAGUCCCGUACGGAACG | ≤ 0.5
17 | GAUCCGUUGGCGUAAUGGUCACGCGUCUCCCUACUAAGGAGAAGACUGCGGGUUUGAGUCCCGUACGGAACG | ≤ 0.5
18 | GAUCCGUUGGCGUAAUGGUCACGCGUCUCCCUCCUAAGGAGAAGACUGCGGGUUCGAGUCCUGUAGGGAACG | ≤ 0.5
19 | GAUCCGUUGGCGUAAUGGUCACGCGUCUCCCUCCUAAGGAGAAGACUGCGGGUUCGAGUCCCGUAUGGAACG | 0.753
20 | GAUCCGUUGGCGUAAUGGUCACGCGUCUCCCUCCUAAGGAGAAGACUGCGGAUUCGAGUCCCGUACGGAACG | 0.542
21 | GAUCCGUUGGCGUAAUGGUCACGCGUCUCCCUCCUAAGGAGAAGACUGCGGGUUCGAGUCCCGUACGAAACG | 0.719
22 | GAUCCGUUGGCGUAAUGGUGACGCGUCUUCCUACUAAGGAGAAGACUGCGGGUUAGAGUGCCGUACGGAACG | ≤ 0.5
23 | GAUCCGUUGGCGUAAUGGUGACGCGUCUCCCUCCUAAGGAGAAAACUGCGGGUUCGAGUCCCGUACGGAACG | 0.531
24 | GAUCCGUUGGCGUAAUGGUGACGCGUCUCCCUCCUAAGGAGAAGACUGCGGGUUCGACUCCCGUACGGAACG | 0.973
25 | GAUCCGUUGGCGUAAUGGUUACGCGUCUCCCUCCUAAGGAGAAGACUGCGGGUUCGAGUCCCGUACGGAACG | 0.732

Row | Variant | yeast fitness
26 | GAUCCGUUGGCGUAAUGGUUACGCGUCUCCCUCCUAAGGCGAAGACUGCGGGUUCGAGUCCCGUACGGAACG | 0.552
27 | GAUCCGUUGGCGUAAUGGUUACGCGUCUCCCUCAUAAGGAGAAGACUGCGGGUUCGAGUCUCGUACGGAACG | ≤ 0.5
28 | GAUCCGUUGGCGUAAUGGUUACGCGUCUCCCUCCCAAGGAGAAGACUGCGGGUUCGAGUCCCGUACGGAACG | ≤ 0.5
29 | GAUCCGUUGGCGUAAUGGUACCGGGUCUCCCACCUAAGGAGCAGACUGCGGGUUCGAGUCCCGUUCGGAACG | ≤ 0.5
30 | GAUCCGUUGGCGUAAUGGUAGCGCGUCUCCCUCCUGAGGAGAACACUGCGGGUUCGAGGCCCGUACGGAACG | ≤ 0.5
31 | GAUCCGUUGGCGUAAUGGUAGCGAGUCUCCCUCCUAAGGAGAAGACUGCGGGUUCGAGUCCCGUACGGAACG | ≤ 0.5
32 | GAUCCGUUGGCGUAAUGGUAGCGCGUUUCCCUCCUAAGGAGAAGACUGCGGGUUCGAGUCCCGUACGGAACG | 0.693
33 | GAUCCGUUGGCGUAAUGGUAGCGCGUCUUCCUCCUAAGGUGAAGACUGCGGGUUCGAGUCCCGUACGGAACG | 0.57
34 | GAUCCGUUGGCGUAAUGGUAGCGCGUCUCCCUCCUAAGGAGAAGAGUGCGGGUCCGAGUCCCGUACGGAACG | ≤ 0.5
35 | GAUCCGUUGGCGUAAUGGUAGCGCGUCUCCCUCCUAAGCAGAAGACUGCGGGUUCGAGUCCCGUACGGCACG | ≤ 0.5
36 | GAUCCGUUGGCGUAAUGGUAGCGCGUCUCCCUCCUAAGGAGAACACUGCGGGUUCGAGGCCCGUACGGAACG | ≤ 0.5
37 | GAUCCGUUGGCGUAAUGGUAUCGCGUUCCCCUCCUAAGGAGAAGACUGCGGGUUCGAGUCCGGUACGGAACG | ≤ 0.5
38 | GAUCCGUUGGCGUAAUGGUAUCGCGUCUUCCUCCUAAGGUGAAGACUGCGGGAUCGAGUACCGUGCGGAACG | ≤ 0.5
39 | GAUCCGUUGGCGUAAUGGUAACGCGUCUCCCUCCUGAGGAGAAGACUGCGGGUUCGAGUCCCGUACGGAACG | 0.985
40 | GAUCCGUUGGCGUAAUGGUAACGCGUCUCCCUCCUACGGAGAAGACUGCGGGUUCGAGUCCCGUACGGAACG | 0.833
41 | GAUCCGUUGGCGUAAUGGUAACGCGUCUCCCUCCUAUGGAGAAGACUGCGGGUUCGAGUCCCGUACGGAACG | 0.689
42 | GAUCCGUUGGCGUAAUGGUAACGCGUCUCCCUCCUAUGGAGAAGACUGCGGGAUCGAGUCCUGUACGGAACG | ≤ 0.5
43 | GAUCCGUUGGCGUAAUGGUAACGCGUCUCCCUCCUAAGGGGAUGCCUGCGGGUUCGGGUCCCGUCCGGAACG | ≤ 0.5
44 | GAUCCGUUGGCGUAAUGGUAACGCGUCUCCCUCCUAAGGGGAAGACUGCGGGUUCGAGUCCCGUACGGUACG | 0.553
45 | GAUCCGUUGGCGUAAUGGUAACGCGUCUCCCUCCUAAGGUGAAGACUCCGGGUUCGAGUCCCGUACGGAACG | ≤ 0.5
46 | GAUCCGUUGGCGUAAUGGUAACGCGUCUCCCUCCUAAGGAGUAGACUGCGGGUUCGAGUCCCGUACCGAACG | ≤ 0.5
47 | GAUCCGUUGGCGUAAUGGUAACGCGUCUCCCUCCUAAGGAGACGACUGUGGGUUCGAGUCCCGUACGGAACG | 0.602
48 | GAUCCGUUGGCGUAAUGGUAACGCGUCUCCCUCCUAAGGAGACGACUGCGGGUUCGAGUCUCGUACGGAACG | 0.572
49 | GAUCCGUUGGCGUAAUGGUAACGCGUCUCCCUCCUAAGGAGAUGACUGCGGGUUCGCGUCUCGUACGGAACG | 0.578
50 | GAUCCGUUGGCGUAAUGGUAACGCGUCUCCCUCCUAAGGAGAAGGCUGCGGGUUCGAGUCCCGUACGGAACG | 1.09

Row | Variant | yeast fitness
51 | GAUCCGUUGGCGUAAUGGUAACGCGUCUCCCUCCUAAGGAGAAGUCUGCGGGUUCGAGUCCCGUACGGAACG | 0.863
52 | GAUCCGUUGGCGUAAUGGUAACGCGUCUCCCUCCUAAGGAGAAGACUGCGGGUUCGUGUCCCGUACGGAACG | 0.663
53 | GAUCCGUUGGCGUAAUGGUAACGCGUCUCCCUCCUAAGGAGAAGACUGCGGGUUCGUGUCCCGUACGCAACG | ≤ 0.5
54 | GAUCCGUUGGCGUAAUGGUAACGCGUCUCCCUCCUAAGGAGAAGACUGCGGGUUCGAGUCCCGUCCGGAACG | 0.848
55 | GAUCCGUUGGCGUAAUGGUAACGCGUCUCCCUCCUAAGGAGAAGACUGCGGGUUCGAGUCCCGUACGGCACG | 0.959
56 | GAUCCGUUGGCGUAAUGGUAACGCGUCUCCCUCCUAAGGAGAAGACUGCGGGUUCGAGUCCCGUACGGUACG | 0.874
57 | GAUCCGUUGGCGUAAUGGUAACGCGUCUCCCUCCUAAGGAGAAGACUGCGGGUUCGAGUCCCGUACGGAGCG | 0.979
58 | GAUCCGUUGGCGUAAUGGUAACGCGUCUCCCUCCUAAGGAGAAGACUGCGGGUUCGAGUCCCGUACGGAUCG | 1.06
59 | GAUACGUUGGCGUAAUGGUAACGCGUCUCCCUCCUAAGGAGAAGAGUGCGGAUUCGAGUCCCGUACGGAACG | ≤ 0.5
60 | GAUACGUUGGCGCAAUGGUAACGCGUCUCCCUCCUAAGGAGGAGACUGCGGGUUGGAGUCCCGUACAGAACG | ≤ 0.5
61 | GAUACGUUGGCGCAAUGGUAACGCGUCUCCAUCCUAAGGAGAAGACUGGGGGUUCGGGUCCCGUACGGAACG | ≤ 0.5
62 | GAUACGUUGGCGUAAUGGUAACGCGCCUCCUUCCUAAAGAGAAGACUGCGGGUUCGAGUCCCGUACGGAACG | ≤ 0.5
63 | GAUGCGUUGGCGUAAUGGUAACGCGUCUCCCUCCUAAGGAGAAGACUGCGGGUUAGAGUCCCGUACGGAACG | 0.57
64 | GAUGCGUUGGCGUAAUGGUAACGCGUCUCCCUCCUAAGGAGAAGACUGCGGGUUAGAGUCGCGUACGGAACG | ≤ 0.5
65 | GAUUCGUUGGCGUAAUGGUAACGCGUCUCCCUCCUAAGGAGAAGACUGCGGGUUCGAGUCCCGUACGGAACG | 0.965
66 | GAUUCGUUGGCGUAAUGGUAACGCGUCUCCCUCCUAAGGAGAAGACUGCGGGUUCGAGUCCCGUACGGUACG | 0.787
67 | GAUUCGUGGGCGUAAUGGUAACGCGUCUCCAUCCUAAGGAGAACACUGCGGGUUCGAGUCCCGUGCGGAACG | ≤ 0.5
68 | GAUUCGUGGGCGUAAUGGUAACGCGUCUCCCUCCUAAGGAGAAGACUGCGGGUUGGAGUCCCGUACGGAACG | 0.513
69 | GAUUCGUUGGCGUAAUGGUAACGCGUCACUCUCCUAAGGAGAAGACUGCGGGUUCGAGUCCCGUACGGAACG | 0.56
70 | GAUCAGUUGGCGUAAUGGUACCGCGUCUCCCUCCUAAGGAGAAGACUGCGGGUUCGAGUCCCGUACGGAACG | ≤ 0.5
71 | GAUCAGUUGGCGUAAUGGUAAGGUGUCUCCCUCCUAAGGAGAAGACUGCCGGUUCGAGUCCCGUACGGAACG | ≤ 0.5
72 | GAUCAGUUGGCGUAAUGGUAACGCGUCUCCAUCCUAAGGAGAGGCCUGCGGGUUCGAGUCCCGUACGGAACG | ≤ 0.5
73 | GAUCAGUUGGCGUAAUGGUAACGCGUCUCCCUCCUAAGGAGAAGACUGCGGGUUCGAGUCCCGUAUGGAACG | ≤ 0.5
74 | GAUCAGUUCGCGUAACGGUAACGCCUCUCCCUCCUAAGGAGAAGACUGCGGGUUCGAGUCCCGUACGCAACG | 0.586
75 | GAUCAGUUGGCGUAAUGGUAACGCGUCUCCCUCCUAAGGAACAGACUGCCGGUUCGAGUCCCGUACGGAGCG | ≤ 0.5

Reference: the RNAGym collection of RNA variant scans (doi:10.1126/science.aae0568)
